This note sets out measurements from ChEMBL document CHEMBL3351516, “Efficient synthesis of eudistomin U and evaluation of its cytotoxicity” (Bioorg Med Chem Lett, 2014).

Values after ≈ are worked out from the molar mass of the structure shown. Some results are limits rather than exact numbers.

Test [1] can be described thus: Cytotoxicity against human C19 cells after 24 hrs by MTT assay. Particulars: C19, 24 h. The test is classed as functional, cell-based. In short, it runs like this:
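Thawed C-19 leukemia cells were grown 48 h in IMDM with penicillin, streptomycin and L-glutamate at 37 °C, 5% CO₂. Plated at 10,000 cells/well in IMDM, held 24 h, then treated 24 h with 0.1–300 µM (0.1% DMSO); DMSO control row. MTT (5 mg/mL in PBS, 20 µL/well) for 2 h, dissolved in DMSO, A490. IC50 from sigmoidal fit of percent survival.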
A general note: Formazan colour is commonly taken as a measure of viable cells.

The next test deals with P388. The experiment in a line: Growth inhibition of mouse P388 cells at 10 uM. It is filed as functional. The following applies: read-out: GI.
A short description of test [2]: Cytotoxicity against human Caov3 cells after 24 hrs by MTT assay. It is filed as functional, cell-based. Particulars: Caov-3, 24 h. In short, it runs like this:
(§1)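 Cells were grown 72 h in DMEM/F12 with penicillin, streptomycin and L-glutamate, trypsinized and counted. Plated at 10,000 cells/well in IMDM, held 24 h at 37 °C, 5% CO₂, then treated 24 h with 0.1–300 µM (0.1% DMSO); DMSO control row. MTT (5 mg/mL in PBS, 20 µL/well) for 2 h, dissolved in DMSO, A490. Sigmoidal-fit IC50 from percent survival.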

The next test relates to Candida albicans. The test can be described thus: Antibacterial activity against Candida albicans measured every 2.5 hrs by spectrophotometry. The test is classed as functional, organism-based. In short, it runs like this:
(§2)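 Yeasts were grown overnight at 30 °C: S. cerevisiae in synthetic dextrose medium, C. albicans wild-type diploid in WYPD with glucose. Subcultured to OD 0.1 and grown 2 h. Exposed to 0.1–300 µM (0.3% DMSO), with DMSO and caspofungin 1 µg/mL controls. Shaken at 30 °C, OD read every 2.5 h in duplicate to about 7.5 h. Sigmoidal-fit IC50, mean of three trials.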

Another test has as its system Streptococcus pyogenes. The test can be described thus: Antibacterial activity against Streptococcus pyogenes measured after overnight incubation by spectrophotometry. The test is classed as functional, organism-based. In short, it runs like this:
(§3)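 Bacteria were grown overnight at 37 °C in Luria broth, subcultured to OD 0.1 and grown 2 h more. Culture was added to cuvettes holding 0.1–300 µM test agent (0.3% DMSO). Controls were DMSO and streptomycin: 0.500 µg/mL for P. aeruginosa, 0.0625 µg/mL for the others. Shaken at 37 °C with OD read every 2.5 h in duplicate to about 7.5 h. IC50 from sigmoidal fit, mean of three trials.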

The subject of the next test is Pseudomonas aeruginosa. The test can be described thus: Antibacterial activity against Pseudomonas aeruginosa measured after overnight incubation by spectrophotometry. The test is classed as functional, organism-based. In short, it runs like this: as §3
A further test has as its system Saccharomyces cerevisiae. The experiment in a line: Antibacterial activity against Saccharomyces cerevisiae measured every 2.5 hrs by spectrophotometry. It is filed as functional, organism-based. In short, it runs like this:
as §2

The subject of another test is Staphylococcus aureus. The experiment in a line: Antibacterial activity against Staphylococcus aureus measured after overnight incubation by spectrophotometry. It is filed as functional, organism-based. In short, it runs like this: as §3
A further test concerns Escherichia coli. The experiment in a line: Antibacterial activity against Escherichia coli measured after overnight incubation by spectrophotometry. The test is classed as functional, organism-based. In short, it runs like this: as §3
Test [3] relates to Mycolicibacterium smegmatis. The experiment in a line: Antibacterial activity against Mycobacterium smegmatis measured every 2.5 hrs by spectrophotometry. The test is classed as functional, organism-based. In short, it runs like this: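 M. smegmatis MC²155 was grown 48 h at 37 °C with shaking in 7H9 complete medium with Tween, diluted 1:1000 and grown overnight. It was then subcultured to OD 0.1 and grown 2 h. Exposed to 0.1–300 µM (0.3% DMSO), with DMSO and streptomycin 0.250 µg/mL controls. Shaken at 37 °C, OD read every 2.5 h in duplicate to about 7.5 h. Sigmoidal-fit IC50, mean of three trials.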

A short description of test [4]: Cytotoxicity against human WM266.4 cells after 24 hrs by MTT assay. The following applies: WM 266-4, 24 h. It is filed as functional, cell-based. In short, it runs like this: as §1

The IC50 is the concentration that gives 50% inhibition. A higher IC50 goes with weaker potency in that assay. As for `c1ccc2c(-c3nccc4c3[nH]c3ccccc34)c[nH]c2c1`, the IC50 is 15.6 µg/mL (≈ 55.1 µM) in [1]; 24.9 µg/mL (≈ 87.9 µM) in test [2]; over 30 µg/mL in the test with Candida albicans; 3.4 µg/mL (≈ 12 µM) with Streptococcus pyogenes; 27.7 µg/mL (≈ 97.8 µM) in the test on Pseudomonas aeruginosa; over 300 µg/mL in the test with Saccharomyces cerevisiae. The IC50 is 6.4 µg/mL (≈ 22.6 µM) in the test with Staphylococcus aureus, 12.3 µg/mL (≈ 43.4 µM) in the test on Escherichia coli, 3.6 µg/mL (≈ 12.7 µM) in test [3] and 27.5 µg/mL (≈ 97.1 µM) in test [4]. For the same compound, the inhibition of growth at 10 µM in the test with P388 was 38%.
